From ChEMBL document CHEMBL1137710, “Synthesis and in vitro antitumor activity of new quinoxaline derivatives” (2009)

Columns and labels:
Type in all cases: functional
[1] = test system: NCI-H23; assay: Growth inhibition of human NCI-H23 cells after 48 hrs by sulforhodamine B assay; details: NCI-H23, 48 h
Summary of the method: (§1)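 NCI 60-human-tumor-cell-line panel, with compounds tested over a 5-log dose range. Values are taken from dose-response curves as log10 molar concentrations: GI50 is 50% net growth inhibition, TGI is total growth inhibition, and LC50 is 50% net cell death.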

[2] = test system: K562; assay: Growth inhibition of human K562 cells after 48 hrs by sulforhodamine B assay; details: K562, 48 h; summary of the method: as §1
[3] = test system: NCI-H522; assay: Growth inhibition of human NCI-H522 cells after 48 hrs by sulforhodamine B assay; details: NCI-H522, 48 h; summary of the method: as §1
[4] = test system: SK-MEL-2; assay: Growth inhibition of human SK-MEL-2 cells after 48 hrs by sulforhodamine B assay; details: SK-MEL-2, 48 h; summary of the method: as §1
[5] = test system: SF-268; assay: Anticancer activity against human SF268 cells assessed as cell growth at 100 uM after 48 hrs by sulforhodamine B assay; details: SF-268, 48 h, read-out: Activity
[6] = test system: LOX IMVI; assay: Growth inhibition of human LOXIMVI cells after 48 hrs by sulforhodamine B assay; summary of the method: as §1
[7] = test system: SW-620; assay: Growth inhibition of human SW620 cells after 48 hrs by sulforhodamine B assay; details: SW-620, 48 h
Summary of the method: (§2)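 Run in the NCI 60-human-tumour-cell-line panel, tested over a 5-log dose range. Dose–response curves gave three values per cell line, each as a log10 molar concentration: GI50 (50% inhibition of net cell growth), TGI (total inhibition of net growth) and LC50 (50% net cell death). The mean graph midpoint is the arithmetic mean over all lines, with insensitive lines entered at the highest concentration tested.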

[8] = test system: OVCAR-4; assay: Growth inhibition of human OVCAR4 cells after 48 hrs by sulforhodamine B assay; details: OVCAR-4, 48 h; summary of the method: as §1
[9] = test system: IGROV-1; assay: Growth inhibition of human IGROV1 cells after 48 hrs by sulforhodamine B assay; details: IGROV-1, 48 h; summary of the method: as §1
[10] = test system: MCF7; assay: Growth inhibition of human MCF7 cells after 48 hrs by sulforhodamine B assay; details: MCF7, 48 h; summary of the method: as §1
[11] = test system: 786-0; assay: Growth inhibition of human 786-0 cells after 48 hrs by sulforhodamine B assay; details: 786-0, 48 h; summary of the method: as §1
[12] = test system: NCI-H460; assay: Anticancer activity against human NCI-H460 cells assessed as cell growth at 100 uM after 48 hrs by sulforhodamine B assay; details: NCI-H460, 48 h, read-out: Activity
[13] = test system: U-251; assay: Growth inhibition of human U251 cells after 48 hrs by sulforhodamine B assay; details: U-251, 48 h; summary of the method: as §2
[14] = test system: CAKI-1; assay: Growth inhibition of human Caki1 cells after 48 hrs by sulforhodamine B assay; details: CAKI-1, 48 h; summary of the method: as §1
[15] = test system: A549; assay: Growth inhibition of human A549 cells after 48 hrs by sulforhodamine B assay; details: A549, 48 h; summary of the method: as §1
[16] = test system: DU-145; assay: Growth inhibition of human DU145 cells after 48 hrs by sulforhodamine B assay; details: DU-145, 48 h; summary of the method: as §1
[17] = test system: SF-295; assay: Growth inhibition of human SF295 cells after 48 hrs by sulforhodamine B assay; details: SF-295, 48 h; summary of the method: as §1
[18] = test system: MCF7; assay: Anticancer activity against human MCF7 cells assessed as cell growth at 100 uM after 48 hrs by sulforhodamine B assay; details: MCF7, 48 h, read-out: Activity
[19] = test system: UO-31; assay: Growth inhibition of human UO31 cells after 48 hrs by sulforhodamine B assay; details: UO-31, 48 h; summary of the method: as §2
[20] = test system: UACC-62; assay: Growth inhibition of human UACC62 cells after 48 hrs by sulforhodamine B assay; details: UACC-62, 48 h; summary of the method: as §2
[21] = test system: HOP-62; assay: Growth inhibition of human HOP62 cells after 48 hrs by sulforhodamine B assay; details: HOP-62, 48 h; summary of the method: as §1
[22] = test system: SK-OV-3; assay: Growth inhibition of human SKOV3 cells after 48 hrs by sulforhodamine B assay; details: SK-OV-3, 48 h; summary of the method: as §1
[23] = test system: SK-MEL-5; assay: Growth inhibition of human SK-MEL-5 cells after 48 hrs by sulforhodamine B assay; details: SK-MEL-5, 48 h; summary of the method: as §1
[24] = test system: MDA-MB-435; assay: Growth inhibition of human MDA-MB-435 cells after 48 hrs by sulforhodamine B assay; details: MDA-MB-435, 48 h; summary of the method: as §1
[25] = test system: M14; assay: Growth inhibition of human M14 cells after 48 hrs by sulforhodamine B assay; details: M14, 48 h; summary of the method: as §1
[26] = Growth inhibition of human […] cells after 48 hrs by sulforhodamine B assay; summary of the method: as §1
[27] = test system: SK-MEL-28; assay: Growth inhibition of human SK-MEL-28 cells after 48 hrs by sulforhodamine B assay; details: SK-MEL-28, 48 h; summary of the method: as §1
[28] = test system: NCI-H322M; assay: Growth inhibition of human NCI-H322M cells after 48 hrs by sulforhodamine B assay; summary of the method: as §1
[29] = test system: SF-268; assay: Growth inhibition of human SF268 cells after 48 hrs by sulforhodamine B assay; details: SF-268, 48 h; summary of the method: as §1
[30] = read-out: pLC50 (the source's name) (converted)

Q: What does the source list for COc1ccc(CNc2nc3cc(N)cc(N)c3nc2-c2ccccc2)cc1OC?
A: GI50 [1]: 17 µM; LC50 (50% net cell kill concentration) [1]: 91.2 µM; TGI ([1]; read-out: pTGI (converted)): 39.8 µM; GI50 [2]: 6.03 µM; LC50 [2]: > 100 µM; TGI ([2]; read-out: pTGI (converted)): > 100 µM; GI50 [3]: 2.69 µM; LC50 [3]: 63.1 µM; TGI ([3]; read-out: pTGI (converted)): 6.31 µM; GI50 [4]: 8.71 µM; CC50 [4, 30]: > 100 µM; TGI ([4]; read-out: pTGI (converted)): 30.2 µM; growth at 100 µM [5]: 47%; GI50 [6]: 3.09 µM; LC50 [6]: > 100 µM; TGI ([6]; read-out: pTGI (converted)): 14.1 µM; GI50 [7]: 5.25 µM; CC50 [7, 30]: > 100 µM; TGI ([7]; read-out: pTGI (converted)): > 100 µM; GI50 [8]: 2.69 µM; CC50 [8, 30]: 52.5 µM; TGI ([8]; read-out: pTGI (converted)): 7.41 µM; GI50 [9]: 11.5 µM; CC50 [9, 30]: > 100 µM; TGI ([9]; read-out: pTGI (converted)): 40.7 µM; GI50 [10]: 25.7 µM; CC50 [10, 30]: > 100 µM; TGI ([10]; read-out: pTGI (converted)): > 100 µM; GI50 [11]: 15.5 µM; CC50 [11, 30]: 75.9 µM; TGI ([11]; read-out: pTGI (converted)): 34.7 µM; growth at 100 µM [12]: 3%; GI50 [13]: 17 µM; LC50 (50% net cell kill) [13]: 89.1 µM; TGI ([13]; read-out: pTGI (converted)): 38.9 µM; GI50 [14]: 11.2 µM; CC50 [14, 30]: 53.7 µM; TGI ([14]; read-out: pTGI (converted)): 24.5 µM; GI50 [15]: 20.9 µM; LC50 [15]: > 100 µM; TGI ([15]; read-out: pTGI (converted)): 50.1 µM; GI50 [16]: 0.46 µM; CC50 [16, 30]: > 100 µM; TGI ([16]; read-out: pTGI (converted)): 87.1 µM; GI50 [17]: 13.2 µM; LC50 (50% net cell kill) [17]: 58.9 µM; TGI ([17]; read-out: pTGI (converted)): 28.2 µM; growth at 100 µM [18]: 0%; GI50 [19]: 13.5 µM; CC50 [19, 30]: > 100 µM; TGI ([19]; read-out: pTGI (converted)): 45.7 µM; GI50 [20]: 12.9 µM; CC50 [20, 30]: 53.7 µM; TGI ([20]; read-out: pTGI (converted)): 26.3 µM; GI50 [21]: 18.2 µM; LC50 [21]: 64.6 µM; TGI ([21]; read-out: pTGI (converted)): 34.7 µM; GI50 [22]: 21.9 µM; CC50 [22, 30]: > 100 µM; TGI ([22]; read-out: pTGI (converted)): 46.8 µM; GI50 [23]: 10 µM; CC50 [23, 30]: 77.6 µM; TGI ([23]; read-out: pTGI (converted)): 27.5 µM; GI50 [24]: 1.95 µM; CC50 [24, 30]: 8.51 µM; TGI ([24]; read-out: pTGI (converted)): 4.07 µM; GI50 [25]: 4.27 µM; CC50 [25, 30]: 33.9 µM; TGI ([25]; read-out: pTGI (converted)): 7.76 µM; GI50 [26]: 2.14 µM; LC50 [26]: > 100 µM; TGI ([26]; read-out: pTGI (converted)): 7.24 µM; GI50 [27]: 13.5 µM; CC50 [27, 30]: 67.6 µM; TGI ([27]; read-out: pTGI (converted)): 30.2 µM; GI50 [28]: 22.9 µM; LC50 [28]: 100 µM; TGI ([28]; read-out: pTGI (converted)): 47.9 µM; GI50 [29]: 14.8 µM; LC50 [29]: > 100 µM; TGI ([29]; read-out: pTGI (converted)): 60.3 µM
